Test system: P388
Experiment: MST of treated animal over control when administered at a dose of 10 mg/kg intraperitoneally on Q01Dx05 treatment schedule
Assay type: functional, Mus musculus
Settings: route intraperitoneal
Outline: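 P388 leukaemia: DBA/2 mice inoculated with 10^6 cells on day 0; treatment began day 1 at the stated route and schedule. Drug was dissolved in 0.15 M NaCl saline. The read-out was median survival time (MST, days), with toxicity taken as survivors on day 5. T/C% = treated MST/control MST × 100; ≥125% is considered significant.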

## O=C1C(N2CC2)=C(N2CC2)C(=O)c2ncncc21
  T/C: 84%

— ChEMBL document CHEMBL1122504, “Heterocyclic Quinones. 4. A new highly cytotoxic drug: 6,7-bis(1-aziridinyl)-5,8-quinazolinedione” (1983)
